Data from ChEMBL document CHEMBL4118069, “Structure-activity relationship study and optimisation of 2-aminopyrrole-1-benzyl-4,5-diphenyl-1H-pyrrole-3-carbonitrile as a broad spectrum metallo-β-lactamase inhibitor” (Eur J Med Chem, 2017).

Key:
Bacteria [1] = experiment: Inhibition of bacterial IMP1 at 10 uM using CENTA as substrate by UV/Vis multi-plate spectrophotometric method relative to control
Bacteria [2] = experiment: Competitive inhibition of bacterial IMP1 using CENTA as substrate by UV/Vis multi-plate spectrophotometric method
Bacteria [3] = experiment: Uncompetitive inhibition of bacterial IMP1 using CENTA as substrate by UV/Vis multi-plate spectrophotometric method
[4] = Drug metabolism assessed as bacterial IMP1-mediated N-(1-Benzyl-3-cyano-4,5-diphenyl-1H-pyrrol-2-yl)benzamide formation by ESI-MS method; type: ADME; settings: bacteria
[5] = biological target: T1, Metallo-beta-lactamase AIM-1 (Pseudomonas aeruginosa) (UniProt B5DCA0); experiment: Competitive inhibition of Pseudomonas aeruginosa recombinant AIM1 expressed in Escherichia coli BL21(DE3) using cefuroxime as substrate by UV/Vis multi-plate spectrophotometric method
T1 sequence (whole entry): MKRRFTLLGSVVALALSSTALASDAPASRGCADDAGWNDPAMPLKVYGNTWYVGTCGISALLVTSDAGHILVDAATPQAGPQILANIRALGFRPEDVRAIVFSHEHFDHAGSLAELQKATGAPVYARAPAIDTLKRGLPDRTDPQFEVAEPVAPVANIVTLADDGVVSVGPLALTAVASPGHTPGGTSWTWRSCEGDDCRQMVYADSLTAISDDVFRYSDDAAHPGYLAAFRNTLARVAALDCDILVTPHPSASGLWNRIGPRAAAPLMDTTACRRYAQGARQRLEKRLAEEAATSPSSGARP

[6] = biological target: T1, Metallo-beta-lactamase AIM-1 (Pseudomonas aeruginosa); experiment: Uncompetitive inhibition of Pseudomonas aeruginosa recombinant AIM1 expressed in Escherichia coli BL21(DE3) using cefuroxime as substrate by UV/Vis multi-plate spectrophotometric method
Bacteria [7] = experiment: Inhibition of bacterial IMP1 expressed in Escherichia coli BL21(DE3) assessed as potentiation of meropenem-mediated antibacterial activity by measuring meropenem MIC at 30 uM after overnight incubation (reference value: 1 ug/ml)
Method in brief: (§1)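 Meropenem MICs (µg/mL) measured for E. coli BL21 cultures expressing IMP-1, CphA or AIM-1. Each strain was tested with no inhibitor (blank) and with the test compound at 30 µM. Change in sensitivity is expressed as the reduction of the meropenem MIC relative to the blank.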

[8] = biological target: Metallo-beta-lactamase type 2 (Aeromonas hydrophila) (UniProt P26918); experiment: Inhibition of Aeromonas hydrophila CphA expressed in Escherichia coli BL21(DE3) assessed as potentiation of meropenem-mediated antibacterial activity by measuring meropenem MIC at 30 uM after overnight incubation (reference value: 1 ug/ml); method in brief: as §1
[9] = biological target: T1, Metallo-beta-lactamase AIM-1 (Pseudomonas aeruginosa); experiment: Inhibition of Pseudomonas aeruginosa recombinant AIM1 expressed in Escherichia coli BL21(DE3) assessed as potentiation of meropenem-mediated antibacterial activity by measuring meropenem MIC at 30 uM after overnight incubation (reference value: 2 ug/ml); method in brief: as §1
Escherichia coli [10] = experiment: Growth inhibition of Escherichia coli BL21(DE3) expressing Pseudomonas aeruginosa AIM1; type: organism-based; settings: in vivo
Escherichia coli [11] = experiment: Growth inhibition of Escherichia coli BL21(DE3) expressing Aeromonas hydrophila CphA; type: organism-based; settings: in vivo
Escherichia coli [12] = experiment: Growth inhibition of Escherichia coli BL21(DE3) expressing bacterial IMP1; type: organism-based; settings: in vivo
[13] = biological target: Metallo-beta-lactamase type 2 (Aeromonas hydrophila) (UniProt P26918); experiment: Competitive inhibition of Aeromonas hydrophila recombinant CphA expressed in Escherichia coli BL21(DE3) using meropenem as substrate by UV/Vis multi-plate spectrophotometric method
[14] = biological target: Metallo-beta-lactamase type 2 (Aeromonas hydrophila) (UniProt P26918); experiment: Uncompetitive inhibition of Aeromonas hydrophila recombinant CphA expressed in Escherichia coli BL21(DE3) using meropenem as substrate by UV/Vis multi-plate spectrophotometric method
[15] = biological target: T1, Metallo-beta-lactamase AIM-1 (Pseudomonas aeruginosa); experiment: Inhibition of Pseudomonas aeruginosa AIM1 expressed in Escherichia coli BL21(DE3) assessed as decrease in meropenem MIC at 30 uM after overnight incubation relative to control; method in brief: as §1
[16] = biological target: Metallo-beta-lactamase type 2 (Aeromonas hydrophila) (UniProt P26918); experiment: Inhibition of Aeromonas hydrophila CphA expressed in Escherichia coli BL21(DE3) assessed as decrease in meropenem MIC at 30 uM after overnight incubation relative to control; method in brief: as §1
Bacteria [17] = experiment: Inhibition of bacterial IMP1 expressed in Escherichia coli BL21(DE3) assessed as decrease in meropenem MIC at 30 uM after overnight incubation relative to control; method in brief: as §1

Sequence of Metallo-beta-lactamase type 2 (Aeromonas hydrophila) (P26918 whole entry): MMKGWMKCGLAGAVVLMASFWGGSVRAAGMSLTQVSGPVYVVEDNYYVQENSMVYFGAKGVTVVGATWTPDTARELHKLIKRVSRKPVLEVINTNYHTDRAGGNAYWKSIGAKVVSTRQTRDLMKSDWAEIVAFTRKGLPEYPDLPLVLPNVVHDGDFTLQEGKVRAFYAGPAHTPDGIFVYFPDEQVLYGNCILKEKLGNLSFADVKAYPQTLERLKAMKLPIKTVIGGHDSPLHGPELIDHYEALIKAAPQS

SMILES: Cc1c(C#N)c(N)n(Cc2ccccc2)c1C
- inhibition (Bacteria [1]): 2.3%

SMILES: COc1ccc(Cn2c(N)c(C#N)c(-c3ccccc3)c2-c2ccccc2)cc1
- inhibition (Bacteria [1]): 20.1%

SMILES: CCCCCCCCCCCCCC(=O)N(C(=O)CCCCCCCCCCCCC)c1c(C#N)c(-c2ccccc2)c(-c2ccccc2)n1Cc1ccccc1
- inhibition (Bacteria [1]): 14.3%

SMILES: CCCCCCCCCCCCCC(=O)Nc1c(C#N)c(-c2ccccc2)c(-c2ccccc2)n1Cc1ccccc1
- inhibition (Bacteria [1]): 8.2%

SMILES: NC(=O)c1c(-c2ccccc2)c(-c2ccccc2)n(Cc2ccccc2)c1N
- inhibition (Bacteria [1]): 0%

SMILES: Nc1c(-c2nnn[nH]2)c(-c2ccccc2)c(-c2ccccc2)n1Cc1ccccc1
- inhibition (Bacteria [1]): 8.7%

SMILES: Cc1cc(C)cc(C(=O)N(C(=O)c2cc(C)cc(C)c2)c2c(C#N)c(-c3ccccc3)c(-c3ccccc3)n2Cc2ccccc2)c1
- inhibition (Bacteria [1]): 13.3%

SMILES: CC(=O)N(C(C)=O)c1c(C#N)c(-c2ccccc2)c(-c2ccccc2)n1Cc1ccccc1
- inhibition (Bacteria [1]): 18.6%

SMILES: N#Cc1c(-c2ccccc2)c(-c2ccccc2)n(Cc2ccccc2)c1N(C(=O)c1ccccc1)C(=O)c1ccccc1
- inhibition (Bacteria [1]): 48%
- Kic (Bacteria [2]): 468 µM
- Kiuc (Bacteria [3]): 55 µM
- Drug metabolism [4]: Metabolite_Notdetected

SMILES: N#Cc1c(-c2ccccc2)c(-c2ccccc2)n(Cc2ccccc2)c1N(C(=O)c1ccc([N+](=O)[O-])cc1)C(=O)c1ccc([N+](=O)[O-])cc1
- inhibition (Bacteria [1]): 20.2%

SMILES: CCCC(=O)N(C(=O)CCC)c1c(C#N)c(-c2ccccc2)c(-c2ccccc2)n1Cc1ccccc1
- inhibition (Bacteria [1]): 17.1%

SMILES: N#Cc1c(-c2ccco2)c(-c2ccco2)n(Cc2ccccc2)c1N
- inhibition (Bacteria [1]): 23.2%

SMILES: N#Cc1c(-c2ccccc2)c(-c2ccccc2)n(Cc2ccccc2)c1NC(=O)c1ccc([N+](=O)[O-])cc1
- inhibition (Bacteria [1]): 36.9%
- Kic (Bacteria [2]): 1.24 µM
- Kic [5]: 10.9 µM
- Kiuc [6]: 47 µM
- MIC (Bacteria [7]): 0.25 µg/mL
- MIC [8]: 0.75 µg/mL
- MIC [9]: 0.5 µg/mL
- growth inhibition (GI) (Escherichia coli [10]): Non-Toxic
- growth inhibition (GI) (Escherichia coli [11]): Non-Toxic
- growth inhibition (GI) (Escherichia coli [12]): Non-Toxic

SMILES: N#Cc1c(-c2ccccc2)c(-c2ccccc2)n(Cc2ccccc2)c1NC(=O)C1CCCCC1
- inhibition (Bacteria [1]): 23.3%

SMILES: N#Cc1c(-c2ccccc2)c(-c2ccccc2)n(Cc2ccccc2)c1N1C(=O)c2ccccc2C1=O
- inhibition (Bacteria [1]): 20.3%

SMILES: Cc1cc(C)cc(C(=O)Nc2c(C#N)c(-c3ccccc3)c(-c3ccccc3)n2Cc2ccccc2)c1
- inhibition (Bacteria [1]): 32.3%
- Kic (Bacteria [2]): 20.2 µM
- Kiuc (Bacteria [3]): 7.8 µM

SMILES: N#Cc1c(-c2ccccc2)c(-c2ccccc2)n(Cc2ccccc2)c1NC(=O)c1ccc(C(=O)c2ccccc2)cc1
- inhibition (Bacteria [1]): 44.3%
- Kiuc (Bacteria [3]): 1.52 µM
- Kic [13]: 872 µM
- Kiuc [14]: 161 µM
- MIC (Bacteria [7]): 0.5 µg/mL
- MIC [8]: 0.75 µg/mL
- MIC [9]: 0.75 µg/mL
- growth inhibition (GI) (Escherichia coli [10]): Non-Toxic
- growth inhibition (GI) (Escherichia coli [11]): Non-Toxic
- growth inhibition (GI) (Escherichia coli [12]): Non-Toxic

SMILES: N#Cc1c(-c2ccccc2)c(-c2ccccc2)n(Cc2ccccc2)c1NC(=O)c1cccc([N+](=O)[O-])c1
- inhibition (Bacteria [1]): 48.7%
- Kic (Bacteria [2]): 23.7 µM
- Kiuc (Bacteria [3]): 3.3 µM

SMILES: N#Cc1c(-c2ccccc2)c(-c2ccccc2)n(Cc2ccccc2)c1NC(=O)c1ccccc1
- inhibition (Bacteria [1]): 50.9%
- Kic (Bacteria [2]): 10.7 µM
- Kiuc (Bacteria [3]): 4.3 µM
- Kic [13]: 11 µM
- Kiuc [14]: 9 µM
- Kic [5]: 1.6 µM
- Kiuc [6]: 13 µM
- fold change (FC) [15]: 20
- fold change (FC) [16]: 40
- fold change (FC) (Bacteria [17]): 20
- growth inhibition (GI) (Escherichia coli [10]): Non-Toxic
- growth inhibition (GI) (Escherichia coli [11]): Non-Toxic
- growth inhibition (GI) (Escherichia coli [12]): Non-Toxic

SMILES: N#Cc1c(-c2ccccc2)c(-c2ccccc2)n(-c2ccccc2)c1N
- inhibition (Bacteria [1]): 0%

SMILES: CC(=O)Nc1c(C#N)c(-c2ccccc2)c(-c2ccccc2)n1Cc1ccccc1
- inhibition (Bacteria [1]): 16.1%

SMILES: N#Cc1c(-c2ccccc2)c(-c2ccccc2)n(CCc2ccccc2)c1N
- inhibition (Bacteria [1]): 4.8%

SMILES: CCCC(=O)Nc1c(C#N)c(-c2ccccc2)c(-c2ccccc2)n1Cc1ccccc1
- inhibition (Bacteria [1]): 21%

SMILES: N#Cc1c(-c2ccccc2)c(-c2ccccc2)n(Cc2ccccc2)c1N
- inhibition (Bacteria [1]): 26%
- Kic (Bacteria [2]): 21 µM
- Kic [13]: 52 µM
- Kiuc [14]: 5.5 µM
- Kic [5]: 2.2 µM
- Kiuc [6]: 12.5 µM
- MIC (Bacteria [7]): 0.5 µg/mL
- MIC [8]: 0.047 µg/mL
- MIC [9]: 0.25 µg/mL
- growth inhibition (GI) (Escherichia coli [10]): Non-Toxic
- growth inhibition (GI) (Escherichia coli [11]): Non-Toxic
- growth inhibition (GI) (Escherichia coli [12]): Non-Toxic

SMILES: N#Cc1c(-c2ccccc2)c(-c2ccccc2)n(CCCCc2ccccc2)c1N
- inhibition (Bacteria [1]): 8.7%

SMILES: N#Cc1c(N)[nH]c(-c2ccccc2)c1-c1ccccc1
- inhibition (Bacteria [1]): 12%

SMILES: N#Cc1c(-c2ccccc2)c(-c2ccccc2)n(CCCc2ccccc2)c1N
- inhibition (Bacteria [1]): 4.1%
